Reference: ChEMBL document CHEMBL1139414, “Conformationally constrained analogues of diacylglycerol. 29. Cells sort diacylglycerol-lactone chemical zip codes to produce diverse and selective biological activities” (J Med Chem, 2008)

Tests used:
[1] = target: Protein kinase C alpha type (Mus musculus, UniProt P20444); assay: Displacement of [3H]PDBu form mouse PKCalpha by scintillation counting
In short: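 Partially purified mouse PKCα; competition with [³H]PDBU. ID50 obtained by fitting a sigmoidal competition curve and converted to Ki = ID50/(1+L/Kd). Pure compounds tested at 6–7 concentrations; crude library compounds at a single 1 μM concentration. Triplicates per concentration, at least three experiments; mean ± SEM.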

[2] = target: T1, Ras guanyl-releasing protein 3 (Homo sapiens, UniProt Q8IV61); assay: Binding affinity to RasGRP3
T1 sequence (Q8IV61 whole entry): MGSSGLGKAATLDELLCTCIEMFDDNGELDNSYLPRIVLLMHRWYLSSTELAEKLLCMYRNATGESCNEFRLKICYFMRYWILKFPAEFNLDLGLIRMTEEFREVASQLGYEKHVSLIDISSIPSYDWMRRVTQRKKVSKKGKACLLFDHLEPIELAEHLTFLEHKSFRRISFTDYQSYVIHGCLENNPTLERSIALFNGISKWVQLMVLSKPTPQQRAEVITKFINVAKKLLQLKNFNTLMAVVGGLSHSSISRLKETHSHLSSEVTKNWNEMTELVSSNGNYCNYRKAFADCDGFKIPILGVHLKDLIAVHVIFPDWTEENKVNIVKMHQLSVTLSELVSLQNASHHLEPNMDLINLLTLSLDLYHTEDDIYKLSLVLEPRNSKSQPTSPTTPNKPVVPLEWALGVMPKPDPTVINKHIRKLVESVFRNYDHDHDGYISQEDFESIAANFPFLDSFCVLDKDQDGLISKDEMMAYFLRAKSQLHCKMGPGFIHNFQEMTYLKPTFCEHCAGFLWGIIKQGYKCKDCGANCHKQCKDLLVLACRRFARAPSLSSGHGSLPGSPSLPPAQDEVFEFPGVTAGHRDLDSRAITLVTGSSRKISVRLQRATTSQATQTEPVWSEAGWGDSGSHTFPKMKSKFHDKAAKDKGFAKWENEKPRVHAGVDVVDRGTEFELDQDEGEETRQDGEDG

Structure (SMILES)	Ki [1]	Ki [2]
CN(C)c1ccc(C(=O)OCC2(CO)C/C(=C\c3ccccc3[N+](=O)[O-])C(=O)O2)cc1 (racemic)	54.5 nM	14.4 nM
CN(C)c1ccc(C(=O)OCC2(CO)C/C(=C\c3ccc([N+](=O)[O-])cc3)C(=O)O2)cc1 (racemic; form 1)	127 nM	3.8 nM
O=C1OC(CO)(COC(=O)c2ccc([N+](=O)[O-])cc2)C/C1=C\c1ccc([N+](=O)[O-])cc1 (racemic; form 2)	127 nM	2.22 nM
CN(C)c1ccc(/C=C2\CC(CO)(COC(=O)c3ccc(N(C)C)cc3)OC2=O)cc1 (racemic; form 1)	102 nM	4.68 nM
CN(C)c1ccccc1C(=O)OCC1(CO)C/C(=C\c2cccc([N+](=O)[O-])c2)C(=O)O1 (racemic)	44 nM	3.9 nM
CN(C)c1ccccc1C(=O)OCC1(CO)C/C(=C\c2ccccc2[N+](=O)[O-])C(=O)O1 (racemic)	134 nM	9.4 nM
CC(CC(=O)OCC1(CO)C/C(=C/c2cc(C(F)(F)F)cc(C(F)(F)F)c2)C(=O)O1)CC(C)(C)C (racemic)	30.1 nM	
CCCCC(/C=C1/CC(CO)(COC(=O)c2ccc(N(C)C)cc2)OC1=O)CC (racemic; form 1)	466 nM	
CN(C)c1ccc(C(=O)OCC2(CO)C/C(=C\c3ccc([N+](=O)[O-])cc3)C(=O)O2)cc1 (racemic; form 2)	362 nM	
CCC(C(=O)OCC1(CO)C/C(=C/c2ccccc2C(F)(F)F)C(=O)O1)c1ccccc1 (racemic)	59 nM	
COc1ccc(C(=O)OCC2(CO)C/C(=C\c3ccc(N(C)C)cc3)C(=O)O2)cc1 (racemic; form 1)	103 nM	
COc1ccc(/C=C2\CC(CO)(COC(=O)c3ccc(OC)cc3)OC2=O)cc1 (racemic; form 2)	332 nM	
CCCC(CCC)C(=O)OCC1(CO)C/C(=C\c2ccc(F)c(Cl)c2)C(=O)O1 (racemic; form 2)	9.3 nM	
CC(CC(=O)OCC1(CO)C/C(=C/c2ccccc2C(F)(F)F)C(=O)O1)CC(C)(C)C (racemic)	33.3 nM	
O=C1OC(CO)(COC(=O)C(c2ccccc2)c2ccccc2)C/C1=C/c1cc(C(F)(F)F)cc(C(F)(F)F)c1 (racemic)	79.5 nM	
CCCC(CCC)C(=O)OCC1(CO)C/C(=C\c2ccc(F)c(Br)c2)C(=O)O1 (racemic; form 2)	2.66 nM	
O=C1OC(CO)(COC(=O)c2ccc([N+](=O)[O-])cc2)C/C1=C\c1ccc([N+](=O)[O-])cc1 (racemic; form 1)	660 nM	
CN(C)c1ccc(C(=O)OCC2(CO)C/C(=C\c3cccc([N+](=O)[O-])c3)C(=O)O2)cc1 (racemic)	72.4 nM	8 nM
CC(C)C(=O)OCC1(CO)C/C(=C/c2ccc(C(F)(F)F)cc2)C(=O)O1 (racemic)	78 nM	
CC(C)c1cc(C(C)C)c(C(=O)OCC2(CO)C/C(=C/c3ccc(N(C)C)cc3)C(=O)O2)c(C(C)C)c1 (racemic)	660 nM	
CCCCC(CC)C(=O)OCC1(CO)C/C(=C/c2ccccc2C(F)(F)F)C(=O)O1 (racemic)	22.8 nM	
Cc1ccc(C(=O)OCC2(CO)C/C(=C/c3ccc(N(C)C)cc3)C(=O)O2)cc1 (racemic)	406 nM	
CCC(C(=O)OCC1(CO)C/C(=C/c2cccc(C(F)(F)F)c2)C(=O)O1)c1ccccc1 (racemic)	30.2 nM	

Structure (SMILES)	Ki [1]	Ki [2]
CC(CC(=O)OCC1(CO)C/C(=C/c2cccc(C(F)(F)F)c2)C(=O)O1)CC(C)(C)C (racemic; form 1)	13.3 nM	
Cc1ccccc1C(=O)OCC1(CO)C/C(=C/c2ccc(N(C)C)cc2)C(=O)O1 (racemic)	376 nM	
CCCC(CCC)C(=O)OCC1(CO)C/C(=C\c2ccc(Cl)c(F)c2)C(=O)O1 (racemic; form 2)	21.5 nM	
CC(C)C(=O)OCC1(CO)C/C(=C/c2ccccc2C(F)(F)F)C(=O)O1 (racemic; form 2)	158 nM	
CC(C)(C)C(=O)OCC1(CO)C/C(=C/c2ccccc2C(F)(F)F)C(=O)O1 (racemic)	54.5 nM	
CC(C)(C)CC(=O)OCC1(CO)C/C(=C/c2ccc(OC(F)(F)F)cc2)C(=O)O1 (racemic)	24.6 nM	
CN(C)c1cccc(C(=O)OCC2(CO)C/C(=C\c3ccccc3[N+](=O)[O-])C(=O)O2)c1 (racemic)	116 nM	16.4 nM
CN(C)c1ccc(/C=C2/CC(CO)(COC(=O)c3ccc(C(F)(F)F)cc3)OC2=O)cc1 (racemic)	515 nM	
CCCCCC/C=C1/CC(CO)(COC(=O)c2ccccc2)OC1=O (racemic)	98.5 nM	
Cc1cc(C)c(C(=O)OCC2(CO)C/C(=C/c3ccc([N+](=O)[O-])cc3)C(=O)O2)c(C)c1 (racemic)	37.5 nM	
CC(CC(=O)OCC1(CO)C/C(=C/c2ccc(F)c(Cl)c2)C(=O)O1)CC(C)(C)C (racemic)	22.4 nM	
CN(C)c1cccc(C(=O)OCC2(CO)C/C(=C\c3cccc([N+](=O)[O-])c3)C(=O)O2)c1 (racemic)	63 nM	5.3 nM
COc1ccc(C(=O)OCC2(CO)C/C(=C\c3ccc([N+](=O)[O-])cc3)C(=O)O2)cc1 (racemic; form 1)	281 nM	
CN(C)c1ccc(/C=C2\CC(CO)(COC(=O)c3ccc(N(C)C)cc3)OC2=O)cc1 (racemic; form 2)	1080 nM	
CCCCCC/C=C1/CC(CO)(COC(=O)c2ccc(N(C)C)cc2)OC1=O (racemic)	131 nM	
CC(C)(C)C(=O)OCC1(CO)C/C(=C\c2ccc(F)c(Cl)c2)C(=O)O1 (racemic; form 2)	20.5 nM	
O=C1OC(CO)(COC(=O)C(c2ccccc2)c2ccccc2)C/C1=C/c1ccc(C(F)(F)F)cc1 (racemic)	52.4 nM	
O=C1OC(CO)(COC(=O)c2ccccc2)C/C1=C/C1CCCCC1 (racemic)	203 nM	
CCCC(CCC)C(=O)OCC1(CO)C/C(=C/c2ccc(Cl)cc2)C(=O)O1 (racemic)	13.1 nM	
COc1ccc(C(=O)OCC2(CO)C/C(=C/c3ccccc3)C(=O)O2)cc1 (racemic)	492 nM	
CCCC(CCC)C(=O)OCC1(CO)C/C(=C\c2ccc(F)cc2)C(=O)O1 (racemic; form 2)	17.1 nM	
CC(C)c1cc(C(C)C)c(C(=O)OCC2(CO)C/C(=C/c3ccccc3)C(=O)O2)c(C(C)C)c1 (racemic)	160 nM	
COc1ccc(/C=C2\CC(CO)(COC(=O)c3c(C(C)C)cc(C(C)C)cc3C(C)C)OC2=O)cc1 (racemic; form 1)	8 nM	

Structure (SMILES)	Ki [1]	Ki [2]
Cc1cc(C)c(C(=O)OCC2(CO)C/C(=C/c3ccc(C(F)(F)F)cc3)C(=O)O2)c(C)c1 (racemic)	25.1 nM	
COc1ccc(C(=O)OCC2(CO)C/C(=C\c3ccc([N+](=O)[O-])cc3)C(=O)O2)cc1 (racemic; form 2)	103 nM	
CCCCC(CC)C(=O)OCC1(CO)C/C(=C/c2ccc(Br)cc2)C(=O)O1 (racemic)	8.5 nM	
CCCC(CCC)C(=O)OCC1(CO)C/C(=C\c2ccc(C(F)(F)F)cc2)C(=O)O1 (racemic; form 1)	2.96 nM	
CN(C)c1ccccc1C(=O)OCC1(CO)C/C(=C\c2ccc([N+](=O)[O-])cc2)C(=O)O1 (racemic)	38.5 nM	1.8 nM
CCCCC(/C=C1/CC(CO)(COC(=O)c2ccc(N(C)C)cc2)OC1=O)CC (racemic; form 2)	134 nM	
CCCC(CCC)C(=O)OCC1(CO)C/C(=C\c2ccc(F)cc2)C(=O)O1 (racemic; form 1)	5.53 nM	
CC(C)C(=O)OCC1(CO)C/C(=C/c2cc(C(F)(F)F)cc(C(F)(F)F)c2)C(=O)O1 (racemic)	82.8 nM	
CC(C)C(=O)OCC1(CO)C/C(=C/c2ccc(F)c(Cl)c2)C(=O)O1 (stereo not drawn)	119 nM	
COc1ccc(/C=C2/CC(CO)(COC(=O)c3ccc([N+](=O)[O-])cc3)OC2=O)cc1 (racemic)	552 nM	
CN(C)c1ccc(/C=C2/CC(CO)(COC(=O)c3ccccc3)OC2=O)cc1 (racemic)	654 nM	
CC(C)c1cc(C(C)C)c(C(=O)OCC2(CO)C/C(=C/c3ccc(C(F)(F)F)cc3)C(=O)O2)c(C(C)C)c1 (racemic)	70 nM	
CCCCC(CC)C(=O)OCC1(CO)C/C(=C\c2ccc(Cl)cc2)C(=O)O1 (racemic; form 2)	2.9 nM	
CCCCCCC(=O)OCC1(CO)C/C(=C/c2ccc(C(F)(F)F)cc2)C(=O)O1 (racemic)	35.4 nM	
CCCCCC/C=C1/CC(CO)(COC(=O)CCCCCC)OC1=O (racemic)	37 nM	
CC(C)(C)C(=O)OCC1(CO)C/C(=C/c2ccc(-c3ccc(C(F)(F)F)cc3)cc2)C(=O)O1 (racemic)	27.2 nM	
CC(C)C(=O)OCC1(CO)C/C(=C/c2ccc(Br)cc2)C(=O)O1 (racemic)	72.6 nM	
CN(C)c1cccc(C(=O)OCC2(CO)C/C(=C\c3ccc([N+](=O)[O-])cc3)C(=O)O2)c1 (racemic)	31.8 nM	2.3 nM
O=C1OC(CO)(COC(=O)c2ccc(C(F)(F)F)cc2)C/C1=C/C1CCCCC1 (racemic)	106 nM	
Cc1ccccc1C(=O)OCC1(CO)C/C(=C/c2ccc(C(F)(F)F)cc2)C(=O)O1 (racemic)	47.8 nM	
COc1ccc(/C=C2/CC(CO)(COC(=O)c3ccccc3C)OC2=O)cc1 (racemic)	173 nM	
